# PG9 Ab binder = binds the HIV-1 gp120 antibody PG9. TR-FRET gp120-PG9 antibody binding. inhibition, % at 6.7 µM. hit rate 0.43% among 360,000. AID 624416; in the data active means inhibition above about 8.5%
# H9c2 TAG inh = triacylglycerol accumulation inhibition; H9c2 cells, Nile Red lipid (TAG) fluorescence; cells loaded with 200 µM oleic acid; inhibition, % at 12.5 µM; hit rate 0.66% among 230,000; AID 651582;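 active means pattern-corrected inhibition of lipid staining of at least 50% with the nuclear-stain viability signal not falling by more than 50%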;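 further: 0% = DMSO wells and 100% = triacsin C control wells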
# beta cell repl = inducers of beta-cell replication in MIN6 cells | MIN6 cells proliferation, ATPlite luminescence, 48 h; cells starved in 0.2% serum; 100% = growth in 10% serum | proliferation, % at 10 µM | hit rate 0.29% among 330,000 | AID 2380;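 active means compounds whose signal lies at least 3.5 SD above the mean of all wells on their plate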;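 further: 0% = DMSO-treated cells in low-serum medium and 100% = 10% serum control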
# T cruzi repl = blocks replication of Trypanosoma cruzi; T. cruzi beta-gal in NIH3T3, luminescence, 90 h; inhibition, % (no concentration beside the values); hit rate 1.4% among 300,000;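 active means mean inhibition across valid replicates above about 55%, limit read from the data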;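 further: signal also drops with host cell toxicity which is not excluded here; 0% = plate median of DMSO wells and 100% = zero luminescence signal; higher percent means less beta-gal luminescence so fewer parasites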
#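 Assay system: NIH/3T3 fibroblasts plus reporter T. cruzi. Amount: NIH/3T3 cells, 5,000 per well. Buffer or medium: DMEM, 2% fetal bovine serum. Doses: compound pinned at 50 nL/well, DMSO. Schedule: ≥90 h infection period, 3 h prior cell attachment. Signal: luminescent β-galactosidase signal after 60 min lysis. Read-out: parasite load inhibition, %.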
# hiPSC survival = hiPSC single-cell survival enhancement | ATPlite luminescence; 100% = ROCK inhibitor wells, 0% = DMSO | AID 602274 | survival enhancement, % at 20 µM | hit rate 0.044% among 360,000; in the data active means survival enhancement above about 18%;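 further: cells exposed to compounds for 16 hours before the ATP read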
# Rev-erbA mod = modulates human Rev-erb alpha binding to DNA; Rev-erbα–FITC-DNA binding, fluorescence polarization, 90 min; activity, % at 10 µM; hit rate 0.79% among 370,000; AID 1259318;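 active means activity above about 14%, limit read from the data; passing the limit was not always enough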;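 further: 0% = DMSO wells with 35 nM protein and 100% = DMSO wells with 750 nM protein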
# Target sequence (P20393 whole entry, looked up): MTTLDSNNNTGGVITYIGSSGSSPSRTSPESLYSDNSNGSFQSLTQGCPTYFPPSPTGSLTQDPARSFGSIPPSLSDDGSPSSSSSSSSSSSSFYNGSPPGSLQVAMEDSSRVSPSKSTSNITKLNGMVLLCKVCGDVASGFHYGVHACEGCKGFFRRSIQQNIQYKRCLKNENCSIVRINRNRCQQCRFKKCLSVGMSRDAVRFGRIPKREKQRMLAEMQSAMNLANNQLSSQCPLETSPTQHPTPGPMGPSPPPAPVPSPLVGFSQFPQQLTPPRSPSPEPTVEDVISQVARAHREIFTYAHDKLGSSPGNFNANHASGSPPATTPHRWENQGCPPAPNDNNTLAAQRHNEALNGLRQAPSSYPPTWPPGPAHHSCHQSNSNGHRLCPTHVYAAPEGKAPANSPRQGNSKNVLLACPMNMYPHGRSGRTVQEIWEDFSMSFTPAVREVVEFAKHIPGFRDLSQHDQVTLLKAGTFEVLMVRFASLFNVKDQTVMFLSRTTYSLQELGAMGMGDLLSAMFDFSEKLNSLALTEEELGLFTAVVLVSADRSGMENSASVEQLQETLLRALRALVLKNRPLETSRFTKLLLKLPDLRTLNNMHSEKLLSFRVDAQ
# TAG conf = triacylglycerol accumulation inhibition, confirmation | shares compounds with H9c2 TAG inh | H9c2 lipid accumulation, Nile Red fluorescence; cells loaded with 200 µM oleic acid | inhibition, % at 12.5 µM | hit rate 71% among 990 | AID 651629;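 active means mean inhibition across replicates of 40% or more; inactive means mean inhibition below 40%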;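 further: plate controls were DMSO only wells for no effect and Triacsin C treated wells for full effect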
# * hit, by the source's call; x = no result shown. This is a sample that favours compounds with a hit; in the whole collection about 2.9% have one here.
SMILES,PG9 Ab binder,H9c2 TAG inh,beta cell repl,T cruzi repl,hiPSC survival,Rev-erbA mod,TAG conf
COc1ccc2sc(-c3ccc(N(C)C)cc3)c(C#CCCO)c2c1,1.4,75.7*,-6.8,x,3.3,1.4,86.8*
Cc1nc(SCC(=O)c2cccs2)c2oc3ccccc3c2n1,-2.6,x,-0.9,10.9,-1.0,8.2,x
COc1ccc(N/C(N)=N/c2nc(C)cc(C)n2)cc1,0.5,-6.6,x,x,-2.3,0.2,x
CC[C@@]1(C(=O)OC)N[C@H](CN(C)S(=O)(=O)c2ccc(C(C)(C)C)cc2)[C@@H]2C(=O)N(Cc3ccccc3)C(=O)[C@@H]21,2.5,37.1,1.6,x,3.5,4.6,x
Cc1ccccc1OCC(=O)N(Cc1nc(-c2ccccc2)no1)C(C)C,-0.6,x,-2.3,27.8,-1.4,-2.6,x
C/C(=N\Nc1cc(N2CCOCC2)nc(C)n1)c1ccc(F)cc1,-1.5,52.2*,-1.3,37.1,-0.5,-7.2,38.5
Cc1cccc2sc(NC(=O)CN(C)S(=O)(=O)c3ccc(Br)s3)nc12,4.3,51.5*,-4.4,17.8,-1.5,3.8,39.8
CC(C)(C)OC(=O)N1CCN(c2ccc(NC(=O)Cn3nnc(-c4ccccc4)n3)cc2)CC1,-0.4,61.6*,-2.2,31.0,0.0,2.5,17.7
Cc1ccc(S(=O)(=O)N(C)C[C@@H]2OCc3cn(nn3)CCCC(=O)N([C@@H](C)CO)C[C@H]2C)cc1,-1.9,6.5,x,x,-1.6,-8.8,x
O=C1N(Cc2cccc(Cl)c2)C[C@@H]2C[C@@H](c3cccc4ncccc34)N3CCC[C@@]123,-0.5,3.8,-5.8,8.1,-0.2,-0.3,x
COc1cccc(/C=C/C(=C2\C(=O)N(c3ccccc3)N=C2C)c2ccc(Br)cc2)c1OC,1.7,79.2*,x,x,1.1,1.0,97.2*
COc1ccc(C2=CC(=O)C[C@H](c3ccc(OC)cc3)C2)cc1,-0.6,x,-3.8,x,-1.3,0.6,x
CN(C)S(=O)(=O)c1cccc(NC(=O)Cc2ccc(-c3ccccc3)cc2)c1,-2.2,-5.7,-4.6,48.6,0.0,-0.7,x
COc1cc2c(cc1OC)CN(C(=S)Nc1ccccc1)CC2,-0.4,x,-1.2,3.0,-0.9,-1.4,x
CN(C)CCCn1c(=O)n(CCc2ccccc2)c(=O)c2c3c(sc21)CCCCC3,-1.4,54.5*,-4.2,60.8*,-0.7,-5.6,50.0*
COc1ccc(Nc2oc(-c3ccc(OC)cc3)nc2C#N)cc1,-0.2,24.2,0.4,16.6,-0.6,-0.6,x
Nc1ccc(N=Nc2ccccc2O)c(N)c1,-5.2,14.6,-1.8,-0.1,-0.1,16.9,x
CN(C)c1ccc(CN2CCC(C(=O)NC(c3ccc(F)cc3)c3ccc4ccccc4n3)CC2)cc1 (stereo unspecified),-0.1,55.8*,x,x,-2.8,-2.2,38.2
C#Cc1cccc(C(=O)N2CCCC(Nc3cccc(F)c3)C2)c1 (stereo unspecified),-0.7,-9.3,-2.4,-10.0,-0.2,1.4,x
CC(C)NCCOCCOc1ccc(Cl)cc1Br,1.2,x,-4.3,49.8,2.9,-2.5,x
c1ccc(C2Nc3ccccc3-c3nc4ccccc4n32)nc1 (stereo unspecified),-2.5,55.1*,-1.0,-16.3,0.6,3.3,15.8
Nc1ccc(C#Cc2c(-c3ccsc3)oc3ccc(N4CCOCC4)cc23)cc1,3.7,50.9*,-8.8,0.9,-4.0,4.0,53.0*
CN1CCN(c2ccc([N+](=O)[O-])cc2C(=O)c2ccc(Cl)cc2)CC1,-0.5,53.8*,1.5,0.7,0.0,2.7,49.5*
CN/C(=C/[N+](=O)[O-])NCCSCc1ccc(CN(C)C)o1,0.0,-6.5,-0.1,0.5,-1.1,-2.6,x
C=C(C)c1cccc(C(C)(C)NC(=O)N2CCC(C(N)=O)CC2)c1,-1.8,58.7*,1.0,-5.4,2.8,0.9,7.2
SMILES,PG9 Ab binder,H9c2 TAG inh,beta cell repl,T cruzi repl,hiPSC survival,Rev-erbA mod,TAG conf
CCOc1ccc(NC(=O)CN(C)C(=O)CC2CCCC2)cc1OCC,-0.5,-43.1,-1.8,x,1.1,-5.8,x
C=CC[C@@H](CC(=O)N(CCO)Cc1ccccc1)C(=O)N[C@H](COC(=O)[C@@H](CC=C)CC(=O)OC(C)(C)C)Cc1ccccc1,-0.5,50.0*,-4.6,x,-3.2,-0.7,69.8*
O=c1oc2ccccc2c(NCc2ccccc2F)c1[N+](=O)[O-],-1.3,x,0.0,16.8,-0.6,-1.0,x
COc1ccc(/C=C/C(=O)NCC(=O)N/N=C/c2cc(Br)ccc2OC)cc1,-1.1,x,-2.3,6.5,-0.5,1.2,x
COc1cc(-c2nc3c(c(C)nn3-c3ccccc3)c3cc(OC)c(OC)cc23)ccc1O,-2.0,61.8*,-3.6,39.2,0.1,11.2,58.5*
CCCNC(=O)/C=C/c1ccc(S(=O)(=O)Nc2ccccc2OC)cc1,1.3,-15.6,-1.6,-9.4,-0.4,2.2,x
CC1(C(=O)NS(=O)(=O)c2ccc(Cl)cc2)CCN1C(=O)CCc1ccc(Cl)cc1Cl (stereo unspecified),1.0,18.5,x,x,-3.8,-0.8,x
COC(=O)c1cn(C(=O)c2cc(C)cc(C)c2)c2ccccc12,0.1,-4.3,-2.2,-6.4,0.6,6.5,x
Cc1nc(SCc2ccc(F)cc2)c2oc3ccccc3c2n1,-1.4,4.0,1.8,14.4,-0.2,2.2,x
COc1ccc2nc3cc(Cl)ccc3c(C#N)c2c1,-3.9,-4.6,0.9,-0.4,0.7,1.8,x
O=C(N/N=C(\Cc1ncc[nH]1)c1ccccc1)c1ccncc1,-0.1,-15.2,-5.0,18.2,-0.9,-2.3,x
COc1ccc(-c2cc3c(=O)n(CC(=O)NCCCN4CCC(N5CCCCC5)CC4)ncn3n2)cc1,1.2,x,-3.8,29.8,-0.5,0.7,x
COc1ccc(-c2cc(C(=O)Nc3cccc(Cl)c3)no2)cc1,0.5,x,-1.6,0.9,-0.2,4.0,x
Nc1c(C(=O)Nc2ccccc2)c2nc3ccccc3nc2n1-c1ccc(O)cc1,-0.1,64.4*,-3.8,58.6*,0.5,7.0,64.6*
CCOC(=O)c1c(CSC(=N)N)n(-c2ccccc2)c2cc(Br)c(OC(C)=O)cc12,0.6,61.9*,-4.1,11.1,0.2,3.6,67.6*
Cc1nn2c(N3CCCC3)cc(C(C)C)nc2c1-c1ccccc1,-0.6,72.2*,-5.6,15.7,-2.2,-0.8,59.0*
CCO[C@@H]1OC(C(=O)N2CCN(Cc3ccc4c(c3)OCO4)CC2)=C[C@H](C)[C@H]1CCCO,0.8,53.0*,2.8,-1.4,-0.5,-2.9,-5.0
CN(CCOc1ccccc1)CC(=O)Nc1cccc(Br)c1,-0.3,-16.9,-2.8,18.4,0.3,3.2,x

# Assay outcomes from PubChem.
